Assay results as given in the EternaBench riboswitch data.

Legend:
MS2 coat protein [1] = assay: apparent Kd, MS2 coat protein; higher = weaker binding; RNA-MaP array
Summary of the method: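 Designed RNAs were produced on an Illumina sequencing chip by transcription of sequenced DNA templates. Binding to fluorescently labeled MS2 coat protein (1.5 nM to 3 μM) was measured at room temperature with or without input ligand. The apparent Kd is the median of per-cluster binding-curve fits. Designs were excluded when measured on fewer than 10 clusters.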

MS2 coat protein [2] = assay: apparent Kd, MS2 coat protein; higher = weaker binding; RNA-MaP array; FMN 200 µM where present
Summary of the method: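 The apparent Kd is the median of filtered binding-curve fits, one per cluster, to green signal normalised to red-channel RNA signal and control-cluster median Fmax. The clusters were on Illumina sequencing chips, and stalled E. coli RNA polymerase had transcribed the designs on them. Titration used SNAP-549-labelled MS2 coat protein from 0.7 or 1.5 nM, doubling to 3 µM, without and then with constant ligand, in 100 mM Tris-HCl pH 7.5, 80 mM KCl, 4 mM MgCl2, BSA, DTT, yeast tRNA and Tween-20.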

[3] = designed as: OFF switch for flavin mononucleotide, no ligand
[4] = ligand present: flavin mononucleotide, designed as: OFF switch for flavin mononucleotide
[5] = designed as: ON switch for flavin mononucleotide, no ligand
[6] = ligand present: flavin mononucleotide, designed as: ON switch for flavin mononucleotide

Sequence	apparent Kd (MS2 coat protein [1]; [3])	apparent Kd (MS2 coat protein [1]; [4])	apparent Kd (MS2 coat protein [2]; [3])	apparent Kd (MS2 coat protein [2]; [4])	other results
AGAAGACAUGAGGAUCACCCAUGUGAGGAUAUUACACUAGAAAACAGCCGCGUCUCGGUAAGAAGGCACUAUGG	33.9 nM	36.6 nM			
AGCGACAUGAGGAUCACCCAUGUGUUAGCUAAGCCUCUCAGCAGAAGGGAUGGUGUCCCAGAUGAUCAGGAUAUGCUGUUUUUG	32.2 nM	23.9 nM			
AGCGUGGAUAAAGGAUAUGUACCGGUAACUACAUGAGGAUCACCCAUGUCUUCAGGCCAAAACCGACAGAAGGUUACUUAUCGC	21.7 nM	20.7 nM			
AGUACCGUACGGAAAACAUGAGGAUCACCCAUGUCUAAUUAGAAGGAUAUGCUCUGUAAAUCGACGCAGAAGGUCAGCUAGAAU					apparent Kd (MS2 coat protein [1]; [5]): 22.5 nM; apparent Kd (MS2 coat protein [1]; [6]): 19 nM
AGUACGUCAGGAUAUCGCGUACGAAACAUGAGGAUCACCCAUGUGGUGCCGUGGCUCUAUCGAGAAGGGACUUGGC	13.3 nM	12.6 nM			
AGUGCAAUAUAGAAGGCCCAAACAUGAGGAUCACCCAUGUAGGUGUCACUGGUAGUGAAGGCUCGGGAGGAUAUAUCAUCCACA					apparent Kd (MS2 coat protein [1]; [5]): 32.9 nM; apparent Kd (MS2 coat protein [1]; [6]): 30.7 nM
AGUUACAAUGUCAGGAUAUUGCUCCCACGACGGAACAAGAAGGGACAUGAGGAUCACCCAUGUUAGUCUUCGUC	4.96 nM	5.98 nM			
AGUUUGGGCGCAGGAUAUCUUCACAUGAGGAUCACCCAUGUCCAUAAGAUAUUUAUGUCAUUUGGAGAGAAGGGCGGUUGUAAU					apparent Kd (MS2 coat protein [1]; [5]): 55.1 nM; apparent Kd (MS2 coat protein [1]; [6]): 36.1 nM
AUAAAUUUUACACGUUGCUACAUGAGGAUCACCCAUGUGUGGAGAAGGGAUCUGCCUACAAGGAAUCAGGAUAUCCAACUGUUC					apparent Kd (MS2 coat protein [1]; [5]): 32.9 nM; apparent Kd (MS2 coat protein [1]; [6]): 51.6 nM
AUAAUAGUAGGAUAUACAUGAGGAUCACCCAUGUGACCGCUCAAAGAUAGCGAUGCUCGUAGAAGGACUGUGGA	21.3 nM	21.8 nM			
AUACAGCUAGGAUAUCCGAUAGUAUACAUGAGGAUCACCCAUGUCCUGACGGCCGACCAUGGAGAAGGAGCAGAUA	42.2 nM	31.9 nM			
AUAGCCAAACAAGGAUAUACGCGCGUCACAGAAAAUGGGACAUGAGGAUCACCCAUGUGGGAAGAGUAGAAGGUGUUUCCAGAU	251 nM	147 nM			
AUAUGAGGAGUGAGGAUAUGAAUCUAACAGAAUAAUCAGAAGGCACAUGAGGAUCACCCAUGUAAAUAUAUGGU	10.6 nM	11.5 nM			
AUCAGUGGCUAGGAUAUGUUAGUCAGAUAUACAACAGAAGGAGCGACAUGAGGAUCACCCAUGUUACAGUGGAG	13 nM	22.2 nM			
AUCCGUGCAGCAAAUGGAGUGACAUGAGGAUCACCCAUGUAUGAGGAUAUGGCUCCGCCAGGGUACCAGAAGGCAUAAGGGAGG					apparent Kd (MS2 coat protein [1]; [5]): 908 nM; apparent Kd (MS2 coat protein [1]; [6]): 627 nM
UUUUAACAUGAGGAUCACCCAUGUGAGGAUAUCGAAAUUUAUAUUUAUAUUUAUAAAUCGAGAAGGCACAUUUU			110 nM	99.1 nM	
UUUUACAUAGGAUAUAGUUUGUUGUACAUGAGGAUCACCCAUGUUGUUGGUUGUGCUGUUCUAGAAGGAUGUUUCU			44.4 nM	33.8 nM	
UUUUAGACAGGAUAUACAUUUUUUUAUUUAUUUAUAAUAUUACAUGAGGAUCACCCAUGUAGAAGGGUCAUUUU			39.3 nM	31.2 nM	
UUUUAGCUAGGAUAUACAUUUUUUUUAUUAUCCUCAUUAUUACAUGAGGAUCACCCAUGUAGAAGGAGCAUUUU			237 nM	313 nM	
UUUUAGUCAGGAUAUACAUUUUUUUAAUUAUUUAUAAUAUUACAUGAGGAUCACCCAUGUAGAAGGGACAUUUU			28.6 nM	26.2 nM	
UUUUAGUGAGGAUAUGUGGCUUCGAUCGUGAGAUCGAGGCUACAGAAGGCACAUGAGGAUCACCCAUGUUCCUU			14.5 nM	46.8 nM	
UUUUAUUAGUAGAAGGACGGAGAGUAUGUAGUCGUAGGAUAUACAUAAGACAUGAGGAUCACCCAUGUGUGUAUUUUGGGUAUG			15.7 nM	13.2 nM	
UUUUUAUUUGAAGGAUAUACUUAACAUGAGGAUCACCCAUGUGGUGUUGUGAGUGAGUGAGUUUAGUAGAAGGUCAAUUAUUUU			373 nM	703 nM	
UUUUUCUCAGGAUAUACAUGAGGAUCACCCAUGUAUAUUGAAGAUAAUACAUGGGAAUGUAGAAGGGAGCUCAU			109 nM	115 nM	
UUUUUUAUCGUAGGAUAUAGGUUGAAUAAUAGACUAGAAGGACGUGACAUGAGGAUCACCCAUGUUUUUUAAGUGUCGAAGUGU					apparent Kd (MS2 coat protein [2]; [5]): 26.9 nM; apparent Kd (MS2 coat protein [2]; [6]): 25.7 nM
UUUUUUGUUGUGAGGAUAUCGUAUUUUUUUUGUUACGAGAAGGCACAUGAGGAUCACCCAUGUUUUUUGAUGUU			24.8 nM	56.7 nM	
UUUUUUUUAGUAAGGAUAUGAUGCAGGAAACUGCGUCAGAAGGUACAUGAGGAUCACCCAUGUUAAUUUUGUUU			18.8 nM	20.4 nM	
